# Experimental data gathered from unrelated publications.
# Protocols differ between the studies behind these lines.
# Target: Serine/threonine-protein kinase PAK 3 (PAK3, Homo sapiens, UniProt O75914)
Compound,assay,conditions,remaining binding
CC1CCCN1c1nccc(-c2cnn3ncccc23)n1 (centres unmarked),binding,1 µM,100%
O=C(Nc1c[nH]nc1C(=O)NC1CCNCC1)c1cc(F)cc(F)c1,"binding, competition with immobilised ligand",1 µM,98%
O=C(Nc1ccc(Oc2ccc(F)cc2)cc1)N1CCc2ncccc2[C@H]1c1ccc(F)cc1,"cell-free assay, competition with immobilised ligand",1 µM,100%
N[C@@H]1CCN(c2nccc(-c3cnn4ncccc34)n2)C1,binding,1 µM,99%
Cc1cnc(Nc2ccc(C(=O)N3CCC(N4CCCC4)CC3)cc2)nc1-c1cc2ccccc2s1,"binding, competition with immobilised ligand",1 µM,23%
C[C@@H]1CCN(c2nccc(-c3cnn4ncccc34)n2)C1,binding,1 µM,85%
CNC(=O)[C@@H]1CC[C@@H](n2c(-c3ccc4cnccc4c3)nc3ccc(C(=O)NCc4cccc(C(N)=O)c4)cc32)C1,"binding, competition with immobilised ligand",1 µM,95%
O=C(NCCCN1CCOCC1)c1ccc(Nc2ncc(Cl)c(-c3ccc(Cl)s3)n2)cc1,"binding, competition with immobilised ligand",1 µM,77%
CS(=O)(=O)NCC[C@H](NC(=O)c1cncc2c1cnn2-c1ccc(F)cc1)c1ccnc(S(C)(=O)=O)c1,"cell-free assay, competition with immobilised ligand",1 µM,100%
O=C(NCCCN1CCOCC1)c1ccc(Nc2nccc(-c3cc4ccccc4s3)n2)cc1,"binding, competition with immobilised ligand",1 µM,71%
C[C@H](c1cccc(C#N)c1)n1cc(Cl)cc(C(N)=O)c1=N,"cell-free assay, competition with immobilised ligand",1 µM,88%
FC(F)(F)Oc1cccc(-c2cnc3ccc(-c4ccncc4)nn23)c1,"cell-free assay, competition with immobilised ligand",5 µM,100%
Cc1c(NC(=O)c2cc(C(N)=O)nc3cc(F)ccc23)c(C(F)(F)F)nn1Cc1ccc(C(C)(C)C)cc1,"cell-free assay, competition with immobilised ligand",1 µM,100%
c1cncc(-c2cccc(Nc3nccc(NC4CCCCC4)n3)c2)c1,"binding, competition with immobilised ligand",10 µM,38%
CN(C)c1nccc(-c2cnn3ncccc23)n1,binding,1 µM,100%
C[C@@H](c1ccc(-n2cnc3c(N)ncnc32)cc1)N1CCc2nn(C)c(Cc3ccccc3)c2C1=O,"binding, competition with immobilised ligand",0.1 µM,71%
Cc1cnn2ncc(-c3ccnc(N(C)C)n3)c2c1,binding,1 µM,100%
CCC(=N\O)/C(C)=C/c1ccc(F)cc1,"cell-free assay, competition with immobilised ligand",1 µM,89%
CN(C)c1nccc(-c2cnc3ncccn23)n1,binding,1 µM,100%
CN([C@@H]1CCc2c(CC(=O)O)c3ccccc3n2C1)S(=O)(=O)c1ccc(F)cc1,"cell-free assay, competition with immobilised ligand",1 µM,98%
